Source: paper PMC7935786 (Cancer Science, 2021)
“Also recorded” adds a separate entry of the source.

Columns and labels:
[1] = test system: Japanese patients with relapsed or refractory B‐NHL; experiment: Phase I study: safety, adverse events and DLT; type: in vivo, human
Method in brief: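 Patients received 800 mg orally once in a 4-day cycle 0, then 800 mg BID in 28-day cycles; reduction to 600 then 400 mg BID permitted. AEs graded by CTCAE v4.03, with hematology, chemistry, urinalysis, vital signs, 12-lead ECG and LVEF by echo/MUGA. DLT assessed over cycles 0–1 in patients completing both with ≥75% cycle-1 compliance, or having DLT. Safety set: ≥1 dose.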

[2] = test system: relapsed or refractory B‐cell lymphoma; experiment: Phase I study: antitumor activity, Lugano Classification; type: in vivo, human
Method in brief: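 Oral dosing: 800 mg single dose in 4-day cycle 0, then 800 mg BID in 28-day cycles. Response assessed by CT per Lugano Classification. Bone marrow aspiration or biopsy if screening was positive or unconfirmed, to confirm CR, or when clinically indicated. Best overall response summarized overall and by DLBCL or FL in patients receiving ≥1 dose. ORR given with two-sided Clopper-Pearson exact 95% CIs.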

[3] = Phase I study: plasma and urine pharmacokinetics; type: in vivo, human; conditions: for R ss: AUC(0-12h) on cycle 1 day 15/AUC(0-inf) on cycle 0 day 1; for t max: median (minimum, maximum)
[4] = cited from earlier work
[5] = test system: refractory B‐NHL and advanced solid tumors; conditions: study outside of Japan; cited from earlier work
CYP3A4 = conditions: ref Unpublished data in Eisai, cited from earlier work
[6] = seven treated patients, investigator assessment

Structure (SMILES): CCN(c1cc(-c2ccc(CN3CCOCC3)cc2)cc(C(=O)NCc2c(C)cc(C)[nH]c2=O)c1C)C1CCOCC1 [Tazemetostat]
- Grade 3 AE anemia ([1]; n = 7): 14.3%
- Grade 3 AE fatigue ([1]; n = 7): 14.3%
- Grade 3 AE hypophosphatemia ([1]; n = 7): 14.3%
- Grade 3 AE increased γ‐glutamyltransferase ([1]; n = 7): 14.3%
- Grade 3 AE leukopenia ([1]; n = 7): 14.3%
- Grade 3 AE lymphopenia ([1]; n = 7): 14.3%
- Grade 3 AE neutropenia ([1]; n = 7): 14.3%
- Grade 3 AE squamous cell carcinoma of the tongue ([1]; n = 7): 14.3%
- Grade 3 AE thrombocytopenia ([1]; n = 7): 28.6%
- Grade 3 or higher AEs ([1]; n = 7): 57.1%
- Grade 4 AE increased levels of blood triglycerides ([1]; n = 7): 14.3%
- Grade 4 AE intestinal perforation ([1]; n = 7): 14.3%
- TR‐AE dysgeusia ([1]; n = 7): 42.9%
- TR‐AE thrombocytopenia ([1]; n = 7): 42.9%
- grade 2 peripheral neuropathy, leading to drug dose reduction ([1]; n = 7): 14.3%
- patients having at least one TR‐AE ([1]; n = 7): 85.7%
- patients who died or had AEs resulting in death ([1]; n = 7): None
- patients who experienced at least one AE ([1]; n = 7): seven
- treatment‐related serious AEs ([1]; n = 7): No treatment‐related serious AEs
- Serious AEs ([1]; n = 7, intestinal perforation and squamous cell carcinoma of the tongue): 28.6%
- treatment‐related serious AEs ([1]; n = 7, listed as tazemetostat): both assessed as not related to study drug; also recorded: No treatment‐related SAEs
- patients who received a reduction in the tazemetostat dose ([1]; n = 7, section 3.2): 14.3%
- time to first dose reduction ([1]; one patient): 4.9 months
- responses in patients with DLBCL ([2]; DLBCL): one of three
- Best overall response: Complete response (CR) ([2]; DLBCL (n = 3), 800 mg BID): 1 (33.3) n (%)
- Best overall response: Not evaluable ([2]; DLBCL (n = 3), 800 mg BID): 0 (0.0) n (%)
- Best overall response: Partial response (PR) ([2]; DLBCL (n = 3), 800 mg BID): 0 (0.0) n (%)
- Best overall response: Progressive disease ([2]; DLBCL (n = 3), 800 mg BID): 2 (66.7) n (%)
- Best overall response: Stable disease ([2]; DLBCL (n = 3), 800 mg BID): 0 (0.0) n (%)
- Objective response rate (CR + PR) ([2]; DLBCL (n = 3), 800 mg BID): 1 (33.3) n (%)
- responses in patients with FL ([2]; FL): three of four
- Best overall response: Complete response (CR) ([2]; FL (n = 4), 800 mg BID): 0 (0.0) n (%)
- Best overall response: Not evaluable ([2]; FL (n = 4), 800 mg BID): 0 (0.0) n (%)
- Best overall response: Partial response (PR) ([2]; FL (n = 4), 800 mg BID): 3 (75.0) n (%)
- Best overall response: Progressive disease ([2]; FL (n = 4), 800 mg BID): 0 (0.0) n (%)
- Best overall response: Stable disease ([2]; FL (n = 4), 800 mg BID): 1 (25.0) n (%)
- Objective response rate (CR + PR) ([2]; FL (n = 4), 800 mg BID): 3 (75.0) n (%)
- Best overall response: Complete response (CR) ([2]; Total (n = 7), 800 mg BID): 1 (14.3) n (%)
- Best overall response: Not evaluable ([2]; Total (n = 7), 800 mg BID): 0 (0.0) n (%)
- Best overall response: Partial response (PR) ([2]; Total (n = 7), 800 mg BID): 3 (42.9) n (%)
- Best overall response: Progressive disease ([2]; Total (n = 7), 800 mg BID): 2 (28.6) n (%)
- Best overall response: Stable disease ([2]; Total (n = 7), 800 mg BID): 1 (14.3) n (%)
- Objective response rate (CR + PR) ([2]; Total (n = 7), 800 mg BID): 4 (57.1) n (%)
- ORR ([2]; all patients (4/7), 800 mg BID): 57.1%
- patients who experienced a reduction of tumor burden ([2]; n = 7): 85.7%
- maximum change in the sum of the product of the diameters from baseline in the target lesion ([2]; one patient with FL with gain‐of‐function mutation in EZH2, partial response): −82.3%
- CR as BOR [2, 6]: 14.3%
- PR as BOR [2, 6]: 42.9%
- progressive disease as BOR [2, 6]: 28.6%
- stable disease as BOR [2, 6]: 14.3%
- absorption after oral administration ([3]; 800 mg oral): rapidly absorbed
- R ss ([3]; mean (SD)): 0.849 (0.277)
- R ss ([3]; mean (SD), listed as tazemetostat): 0.849
- mean urinary excretion of tazemetostat ([3]; both after C0D1 and C1D15 dosing): less than 3%
- Vd/F ([3]; human, plasma, oral, 800 mg): 1910 L
- AUC ([3]; human, plasma, oral, 800 mg BID, AUC(0‐ t ), plasma, after multiple doses, Cycle 1 day 15, last sampling time point 12 h, mean (SD), N = 7): 4490 ng·h/mL
- t max ([3]; human, plasma, oral, 800 mg BID, t max, plasma, after multiple doses, Cycle 1 day 15, N = 7): ~1 h
- AUC ([3]; human, plasma, oral, 800 mg, AUC(0‐12 h), plasma, after single dose, Cycle 0 day 1, mean (SD), N = 7): 4700 ng·h/mL
- AUC ([3]; human, plasma, oral, 800 mg, AUC(0‐ t ), plasma, after single dose, Cycle 0 day 1, last sampling time point 72 h, mean (SD), N = 7): 5990 ng·h/mL
- AUC ([3]; human, plasma, oral, 800 mg, AUC(0‐inf), plasma, after single dose, Cycle 0 day 1, mean (SD), N = 7): 6030 ng·h/mL
- t max ([3]; human, plasma, oral, 800 mg, t max, plasma, after single dose, Cycle 0 day 1, N = 7): ~2 h
- Cmax ([3]; human, plasma, po, 800 mg): 1150 ng/mL
- C ss,min ([3]; plasma, after multiple doses 800 mg BID, Cycle 1 day 15, mean (SD), N = 7): 95.1 (37.7) ng/mL
- t max ([3]; plasma, after multiple doses, Cycle 1 day 15, N = 7): 1.05 (0.88, 2.03) h
- t max ([3]; plasma, after single dose, Cycle 0 day 1, N = 7): 1.97 (0.95, 4.08) h
- treatment‐related deaths ([4]; 99 patients): no treatment‐related deaths
- treatment‐related grade 3 or higher AE anemia ([4]; all 99 patients): 2%
- treatment‐related grade 3 or higher AE neutropenia ([4]; all 99 patients): 3%
- treatment‐related grade 3 or higher AE thrombocytopenia ([4]; all 99 patients): 3%
- Treatment‐related SAEs ([4]; four of 99 patients): 4%
- recommended dose [5]: 800 mg BID
- effect on the activity of CYP3A4 (CYP3A4; in vitro): induce and inhibit
- metabolizing enzyme (CYP3A4): mainly metabolized by CYP3A4
